Data published in ChEMBL document CHEMBL1148336, “3-Aminopyrazole inhibitors of CDK2/cyclin A as antitumor agents. 1. Lead finding” (J Med Chem, 2004).

What was measured:
[1] = biological target: Tyrosine-protein kinase Lyn (Homo sapiens, UniProt P07948); test: Inhibition of Protein tyrosine kinase Lyn
Outline: (§1)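 Radiometric kinase assay. Enzyme (0.7–100 nM) and substrate (5Km) incubated with ATP/33P-γ-ATP (2Km) and compound serially diluted 3-fold from 10 to 0.0015 μM, 1% DMSO, 30–90 min at room temperature. Product separated by SPA, Dowex or phosphocellulose filter, then counted.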

[2] = biological target: Serine/threonine-protein kinase PAK 4 (Homo sapiens, UniProt O96013); test: Inhibition of PAK4 kinase; outline: as §1
[3] = biological target: High affinity nerve growth factor receptor (Homo sapiens, UniProt P04629); test: Inhibition of Trk A kinase activity; outline: as §1
[4] = biological target: Serine/threonine-protein kinase Chk1 (Homo sapiens, UniProt O14757); test: Inhibition of Serine/threonine-protein kinase Chk1
Outline: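 ATP/33P-γ-ATP 2Km, substrate 5Km, 1% DMSO, compound 10–0.0015 μM, 30–90 min at room temperature. SPA.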

Rattus norvegicus [5] = test: In vivo area under curve was determined for the compound after oral (po) administration at a dose of 10 mg/kg in rats; type: ADME, organism-based; parameters: dose 10 mg/kg, route oral
Outline: (§2)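 Male Sprague Dawley rats (~270), fasted overnight, received a single iv or oral dose in PEG400, 4% Tween 80/dextrose (60:40), three rats per route. Jugular/catheter blood was drawn predose and at 5, 15 and 30 min and 1, 2, 4, 6 and 24 h, and plasma was analysed by LC/MS/MS. Analysis was noncompartmental: Cmax/Tmax observed, AUC by linear trapezoidal rule, and F from dose-normalized oral/iv AUC.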

Rattus norvegicus [6] = test: In vivo half-life period for compound after oral (po) administration at a dose of 10 mg/kg was measured in rats; type: ADME, organism-based; parameters: dose 10 mg/kg, route oral; outline: as §2
[7] = biological target: RAC-alpha serine/threonine-protein kinase (Homo sapiens, UniProt P31749); test: Inhibition of Protein kinase B (Akt-1)
Outline: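 Recombinant AKT-1 (insect cells), 5 nM, with AKTtide in 10 mM Tris-HCl pH 7.4, 10 mM MgCl2, 7.4 mM DTT. ATP/33P-γ-ATP at 2Km, substrate at 5Km, 1% DMSO. 3-fold dilutions from 10 μM, 30–90 min at room temperature. Dowex resin separation, supernatant radioactivity counted.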

[8] = biological target: Vascular endothelial growth factor receptor 2 (Homo sapiens, UniProt P35968); test: Inhibition of VEGFR-2 kinase activity; outline: as §1
[9] = Oral bioavailability after oral (po) administration at a dose of 10 mg/kg was measured in rats; type: ADME, organism-based; details: rat, in vivo, read-out: Bioavailabiility; outline: as §2
[10] = biological target: 3-phosphoinositide-dependent protein kinase 1 (Homo sapiens, UniProt O15530); test: Inhibition of PDK1 kinase activity; outline: as §1
[11] = biological target: Inhibitor of nuclear factor kappa-B kinase subunit epsilon (Homo sapiens, UniProt Q14164); test: Inhibition of IKKi (IKK epsilon) kinase activity; outline: as §1
[12] = biological target: Mitogen-activated protein kinase 1 (Homo sapiens, UniProt P28482); test: Inhibition of Mitogen-activated protein kinase 1 activity
Outline: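 ERK-2 at 3 nM (insect-cell recombinant) with MBP in Tris-HCl pH 7.4 10 mM, MgCl2 10 mM, DTT 7.4 mM. ATP/33P-γ-ATP 2Km, substrate 5Km, 1% DMSO, 10 to 0.0015 μM compound, 30–90 min at room temperature. Dowex resin (formate, pH 3) removed free ATP; supernatant counted.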

[13] = Total body clearance was evaluated for the compound after i.v. administration at a dose of 5 mg/kg was measured in rats; type: ADME, organism-based; parameters: dose 5 mg/kg, route intravenous; details: rat, in vivo, iv; outline: as §2
Rattus norvegicus [14] = test: Maximal concentration in male Sprague-Dawley rats after 5 mg/kg intravenous dose; type: ADME, organism-based; parameters: dose 5 mg/kg, route intravenous; details: in vivo; outline: as §2
Insulin receptor = Insulin receptor (Homo sapiens, UniProt P06213); test: Inhibition of IR kinase activity; outline: as §1
[15] = biological target: Mitogen-activated protein kinase 14 (Homo sapiens, UniProt Q16539); test: Inhibition of Mitogen-activated protein kinase p38 alpha; outline: as §1
Rattus norvegicus [16] = test: Maximal concentration in male Sprague-Dawley rats after 10 mg/kg oral dose; type: ADME, organism-based; parameters: dose 10 mg/kg, route oral; details: in vivo; outline: as §2
[17] = biological target: Insulin-like growth factor 1 receptor (Homo sapiens, UniProt P08069); test: Inhibition of Insulin-like growth factor I receptor
Outline: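 IGF1R (6 nM, insect-cell recombinant) phosphorylating IRStide in 50 mM Hepes pH 7.5, 3 mM MnCl2, 1 mM DTT, 3 μM NaVO3. 33P-ATP mix at 2Km, substrate 5Km, 1% DMSO. Compound in 3-fold series from 10 μM, 30–90 min at room temperature. SPA counting.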

[18] = biological target: Tyrosine-protein kinase ABL (Homo sapiens, UniProt P00519+P42684); test: Inhibition of V-abl tyrosine kinase (ABL); type: protein assay
Outline: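 ABL at 1.2 nM, recombinant from insect cells, with MBP in 50 mM Hepes pH 7.5, 3 mM MgCl2, 3 mM MnCl2, 1 mM DTT, 3 μM NaVO3. 2Km ATP/33P-γ-ATP, 5Km substrate, 1% DMSO. 3-fold series from 10 μM, 30–90 min at room temperature. SPA readout.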

[19] = biological target: Inhibitor of nuclear factor kappa-B kinase subunit beta (Homo sapiens, UniProt O14920); test: Inhibition of I-kappa-B-kinase beta activity
Outline: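 ATP/33P-γ-ATP 2Km, substrate 5Km, 1% DMSO, 10–0.0015 μM compound, 30–90 min at room temperature. SPA detection.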

[20] = Steady-state volume of distribution was evaluated for the compound after i.v. administration at a dose of 5 mg/kg was measured in rats; type: ADME, organism-based; parameters: dose 5 mg/kg, route intravenous; details: rat, in vivo, iv, read-out: Vss; outline: as §2
[21] = biological target: CDC7/DBF4 (Cell division cycle 7-related protein kinase/Activator of S phase kinase) (Homo sapiens, UniProt O00311); test: Inhibition of CDC7/DBF4 kinase activity; type: protein-complex assay
Outline: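 Recombinant CDC7/DBF4 (insect cells), 18 nM, with MCM2 substrate in 50 mM Hepes pH 7.5, 5 mM MgCl2, 1 mM DTT, 3 μM NaVO3. ATP/33P-γ-ATP at 2Km, substrate at 5Km, 1% DMSO, compound 10 to 0.0015 μM in 3-fold steps, 30–90 min at room temperature. SPA bead capture.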

Rattus norvegicus [22] = test: In vivo area under curve was determined for the compound after i.v. administration at a dose of 5 mg/kg in rats; type: ADME, organism-based; parameters: dose 5 mg/kg, route intravenous; details: iv; outline: as §2
[23] = biological target: Mast/stem cell growth factor receptor Kit (Homo sapiens, UniProt P10721); test: Inhibition of KIT kinase activity; outline: as §1
Rattus norvegicus [24] = test: In vivo half-life period for compound after i.v. administration at a dose of 5 mg/kg was measured in rats; type: ADME, organism-based; parameters: dose 5 mg/kg, route intravenous; details: iv; outline: as §2
[25] = biological target: Glycogen synthase kinase-3 beta (Homo sapiens, UniProt P49841); test: Inhibition of Glycogen synthase kinase-3 beta
Outline: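 GSK-3β at 20 nM (in-house, insect cells), MBP substrate, 50 mM Hepes pH 7.5, 3 mM MgCl2, 3 mM MnCl2, 1 mM DTT, 3 μM NaVO3. ATP/33P-γ-ATP 2Km, substrate 5Km, 1% DMSO. 3-fold dilutions from 10 μM, 30–90 min at room temperature. SPA.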

[26] = biological target: Aurora kinase A (Homo sapiens) (UniProt O14965); test: Inhibition of Aurora kinase A
Sequence of Aurora kinase A (Homo sapiens) (O14965 whole entry, looked up): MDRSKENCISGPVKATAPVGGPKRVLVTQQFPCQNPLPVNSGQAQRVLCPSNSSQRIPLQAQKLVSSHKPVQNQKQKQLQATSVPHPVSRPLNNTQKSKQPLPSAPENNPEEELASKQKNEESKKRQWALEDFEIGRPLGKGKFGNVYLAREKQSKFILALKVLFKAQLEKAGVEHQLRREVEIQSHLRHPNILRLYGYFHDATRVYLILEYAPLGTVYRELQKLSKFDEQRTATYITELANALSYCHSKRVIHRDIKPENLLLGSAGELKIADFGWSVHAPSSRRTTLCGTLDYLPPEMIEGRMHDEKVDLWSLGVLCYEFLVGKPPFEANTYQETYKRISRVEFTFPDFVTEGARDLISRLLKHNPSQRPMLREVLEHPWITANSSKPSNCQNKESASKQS

Sequence of High affinity nerve growth factor receptor (P04629 whole entry): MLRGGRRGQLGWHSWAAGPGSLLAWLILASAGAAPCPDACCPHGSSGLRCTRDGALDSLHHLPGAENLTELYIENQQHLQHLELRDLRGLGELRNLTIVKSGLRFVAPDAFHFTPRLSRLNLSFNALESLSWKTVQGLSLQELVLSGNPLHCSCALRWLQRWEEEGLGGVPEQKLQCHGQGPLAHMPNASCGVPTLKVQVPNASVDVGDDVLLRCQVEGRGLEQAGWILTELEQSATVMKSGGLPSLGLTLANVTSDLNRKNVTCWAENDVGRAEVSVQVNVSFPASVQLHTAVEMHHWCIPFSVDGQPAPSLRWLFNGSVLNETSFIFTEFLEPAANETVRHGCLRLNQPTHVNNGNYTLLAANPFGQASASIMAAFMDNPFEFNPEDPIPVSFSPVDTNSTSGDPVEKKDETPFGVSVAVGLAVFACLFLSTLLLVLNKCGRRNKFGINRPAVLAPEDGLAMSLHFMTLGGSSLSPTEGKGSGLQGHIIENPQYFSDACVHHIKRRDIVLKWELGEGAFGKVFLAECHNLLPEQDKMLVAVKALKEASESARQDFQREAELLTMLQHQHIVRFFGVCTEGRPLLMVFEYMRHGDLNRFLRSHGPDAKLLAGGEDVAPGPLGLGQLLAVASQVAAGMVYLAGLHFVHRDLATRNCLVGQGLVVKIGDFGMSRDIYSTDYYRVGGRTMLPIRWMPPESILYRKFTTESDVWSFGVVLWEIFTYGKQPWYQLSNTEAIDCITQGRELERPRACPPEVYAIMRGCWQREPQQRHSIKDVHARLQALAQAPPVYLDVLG
Sequence of Vascular endothelial growth factor receptor 2 (P35968 whole entry): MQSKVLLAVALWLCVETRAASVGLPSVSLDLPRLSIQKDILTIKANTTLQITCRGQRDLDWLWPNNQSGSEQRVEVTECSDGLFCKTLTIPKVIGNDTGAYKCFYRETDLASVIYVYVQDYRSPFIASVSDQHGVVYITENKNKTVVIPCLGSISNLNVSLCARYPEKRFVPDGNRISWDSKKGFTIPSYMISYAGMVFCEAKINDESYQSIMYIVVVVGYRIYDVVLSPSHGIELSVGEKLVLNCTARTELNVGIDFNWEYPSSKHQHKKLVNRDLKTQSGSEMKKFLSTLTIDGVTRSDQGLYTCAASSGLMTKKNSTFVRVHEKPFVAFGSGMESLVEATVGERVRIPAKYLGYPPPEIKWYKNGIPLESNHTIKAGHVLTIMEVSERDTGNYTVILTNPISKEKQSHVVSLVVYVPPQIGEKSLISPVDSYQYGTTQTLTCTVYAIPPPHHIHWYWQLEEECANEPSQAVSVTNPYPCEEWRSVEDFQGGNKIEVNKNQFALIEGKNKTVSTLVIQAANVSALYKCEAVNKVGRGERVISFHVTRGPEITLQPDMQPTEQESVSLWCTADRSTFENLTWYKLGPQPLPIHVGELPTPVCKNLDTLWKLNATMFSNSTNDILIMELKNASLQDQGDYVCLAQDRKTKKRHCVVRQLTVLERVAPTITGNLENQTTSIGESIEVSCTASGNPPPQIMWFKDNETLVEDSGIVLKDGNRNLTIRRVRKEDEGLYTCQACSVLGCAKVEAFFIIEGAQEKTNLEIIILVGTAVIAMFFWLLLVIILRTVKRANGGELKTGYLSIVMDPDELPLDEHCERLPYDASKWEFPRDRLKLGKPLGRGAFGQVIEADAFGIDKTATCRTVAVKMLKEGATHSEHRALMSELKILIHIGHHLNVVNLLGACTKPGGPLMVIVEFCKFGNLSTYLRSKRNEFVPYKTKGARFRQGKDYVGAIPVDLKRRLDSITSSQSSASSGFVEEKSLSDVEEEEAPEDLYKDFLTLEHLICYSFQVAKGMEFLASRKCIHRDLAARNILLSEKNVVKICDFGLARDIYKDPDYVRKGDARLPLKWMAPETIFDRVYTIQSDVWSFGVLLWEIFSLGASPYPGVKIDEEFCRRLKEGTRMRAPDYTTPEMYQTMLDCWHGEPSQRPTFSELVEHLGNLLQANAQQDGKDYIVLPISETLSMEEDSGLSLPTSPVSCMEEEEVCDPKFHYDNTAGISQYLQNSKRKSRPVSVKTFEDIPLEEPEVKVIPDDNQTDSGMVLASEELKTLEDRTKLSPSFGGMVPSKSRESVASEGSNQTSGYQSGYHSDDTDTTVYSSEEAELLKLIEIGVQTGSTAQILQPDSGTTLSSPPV
Sequence of RAC-alpha serine/threonine-protein kinase (P31749 whole entry): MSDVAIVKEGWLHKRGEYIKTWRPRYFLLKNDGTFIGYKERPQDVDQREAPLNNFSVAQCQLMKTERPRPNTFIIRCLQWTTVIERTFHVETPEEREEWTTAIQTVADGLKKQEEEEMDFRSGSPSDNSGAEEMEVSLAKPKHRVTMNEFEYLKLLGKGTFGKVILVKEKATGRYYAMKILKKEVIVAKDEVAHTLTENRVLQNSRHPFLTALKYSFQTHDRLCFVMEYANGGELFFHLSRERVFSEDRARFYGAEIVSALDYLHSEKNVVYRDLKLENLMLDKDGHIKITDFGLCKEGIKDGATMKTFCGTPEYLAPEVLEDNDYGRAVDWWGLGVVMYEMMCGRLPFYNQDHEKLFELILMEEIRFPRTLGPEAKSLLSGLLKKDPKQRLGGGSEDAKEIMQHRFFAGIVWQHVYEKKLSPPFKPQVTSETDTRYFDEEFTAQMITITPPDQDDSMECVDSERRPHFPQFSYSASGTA
Sequence of Inhibitor of nuclear factor kappa-B kinase subunit beta (O14920 whole entry): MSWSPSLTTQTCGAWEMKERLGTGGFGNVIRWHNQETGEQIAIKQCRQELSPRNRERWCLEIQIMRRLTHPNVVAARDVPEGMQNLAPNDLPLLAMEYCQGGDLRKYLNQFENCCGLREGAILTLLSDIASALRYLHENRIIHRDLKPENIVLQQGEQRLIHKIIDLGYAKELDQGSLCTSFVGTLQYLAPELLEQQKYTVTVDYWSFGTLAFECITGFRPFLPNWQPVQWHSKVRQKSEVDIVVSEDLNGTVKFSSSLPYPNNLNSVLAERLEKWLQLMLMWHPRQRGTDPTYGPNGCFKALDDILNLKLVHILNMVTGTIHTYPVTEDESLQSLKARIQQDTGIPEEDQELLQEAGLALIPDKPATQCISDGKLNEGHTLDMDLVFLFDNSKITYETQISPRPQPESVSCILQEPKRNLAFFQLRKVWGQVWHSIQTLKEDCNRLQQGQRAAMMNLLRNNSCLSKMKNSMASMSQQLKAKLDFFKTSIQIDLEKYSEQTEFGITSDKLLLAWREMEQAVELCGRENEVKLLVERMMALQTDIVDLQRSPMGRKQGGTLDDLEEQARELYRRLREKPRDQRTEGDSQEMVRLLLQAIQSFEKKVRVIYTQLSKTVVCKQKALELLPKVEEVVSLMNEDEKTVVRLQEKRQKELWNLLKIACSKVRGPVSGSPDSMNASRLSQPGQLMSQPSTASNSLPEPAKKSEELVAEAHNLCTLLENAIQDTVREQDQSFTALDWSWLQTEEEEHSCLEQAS
Sequence of 3-phosphoinositide-dependent protein kinase 1 (O15530 whole entry): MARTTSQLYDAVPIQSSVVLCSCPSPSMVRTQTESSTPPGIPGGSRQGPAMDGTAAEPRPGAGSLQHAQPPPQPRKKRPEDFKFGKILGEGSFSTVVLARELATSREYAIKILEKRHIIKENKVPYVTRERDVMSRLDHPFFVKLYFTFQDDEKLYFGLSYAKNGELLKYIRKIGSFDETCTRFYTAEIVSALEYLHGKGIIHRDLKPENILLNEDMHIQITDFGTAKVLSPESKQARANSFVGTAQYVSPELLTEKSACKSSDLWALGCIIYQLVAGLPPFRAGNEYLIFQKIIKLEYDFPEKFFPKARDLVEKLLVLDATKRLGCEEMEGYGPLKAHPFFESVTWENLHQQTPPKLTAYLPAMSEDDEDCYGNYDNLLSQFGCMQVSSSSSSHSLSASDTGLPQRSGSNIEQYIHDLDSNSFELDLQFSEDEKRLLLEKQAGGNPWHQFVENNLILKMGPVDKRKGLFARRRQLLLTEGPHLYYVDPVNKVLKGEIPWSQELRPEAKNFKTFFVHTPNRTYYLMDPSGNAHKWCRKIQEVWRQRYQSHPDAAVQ
Sequence of Serine/threonine-protein kinase PAK 4 (O96013 whole entry): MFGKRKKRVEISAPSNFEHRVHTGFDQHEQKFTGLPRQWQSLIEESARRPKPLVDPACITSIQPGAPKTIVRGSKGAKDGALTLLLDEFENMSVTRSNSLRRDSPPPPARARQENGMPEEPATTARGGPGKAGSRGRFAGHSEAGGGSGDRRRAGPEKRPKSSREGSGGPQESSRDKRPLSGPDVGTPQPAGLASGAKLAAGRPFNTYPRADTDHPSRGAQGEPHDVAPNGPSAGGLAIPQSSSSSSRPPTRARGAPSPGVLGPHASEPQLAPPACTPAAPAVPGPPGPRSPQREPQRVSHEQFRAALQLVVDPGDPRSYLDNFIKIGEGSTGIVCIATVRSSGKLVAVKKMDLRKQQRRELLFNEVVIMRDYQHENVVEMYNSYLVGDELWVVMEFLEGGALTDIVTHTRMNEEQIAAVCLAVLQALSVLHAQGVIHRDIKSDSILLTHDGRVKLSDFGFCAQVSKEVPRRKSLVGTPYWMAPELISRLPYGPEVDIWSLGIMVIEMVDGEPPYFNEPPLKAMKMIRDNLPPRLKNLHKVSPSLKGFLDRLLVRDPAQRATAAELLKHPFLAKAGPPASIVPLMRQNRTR

IC50 [1]: > 10 µM
IC50 [2]: > 10 µM
IC50 [3]: > 10 µM
IC50 [4]: > 10 µM
AUC total (Rattus norvegicus [5]): 38.18 µM·h
T1/2 (Rattus norvegicus [6]): 2.38 h
IC50 [7]: > 10 µM
IC50 [8]: > 10 µM
bioavailability [9]: 89.8%
IC50 [10]: > 10 µM
IC50 [11]: > 10 µM
IC50 [12]: 4.6 µM
clearance [13]: 13.5 mL/min/kg
Cmax (Rattus norvegicus [14]): 19.4 µM
IC50 (Insulin receptor): > 10 µM
IC50 [15]: > 10 µM
Cmax (Rattus norvegicus [16]): 9.63 µM
IC50 [17]: > 10 µM
IC50 [18]: > 10 µM
IC50 [19]: > 10 µM
Vd [20]: 1.06 L/kg
IC50 [21]: > 10 µM
AUC total (Rattus norvegicus [22]): 21.24 µM·h
IC50 [23]: > 10 µM
T1/2 (Rattus norvegicus [24]): 1 h
IC50 [25]: 1.91 µM
IC50 [26]: > 10 µM
SMILES: O=C(Cc1ccc2ccccc2c1)Nc1cc(C2CC2)n[nH]1
